Compound activity deposited in PubChem BioAssay by The Scripps Research Institute Molecular Screening Center.
Most compounds without a hit are left out; they make up all but 1.6% or so of the library.
sPLA2-III inh = human group III sPLA2 inhibitors, primary screen, biochemical, QFRET, BODIPY PC-A2 liposome substrate | Group 3 secretory phospholipase A2 (Homo sapiens), Q9NZ20 | QFRET BODIPY PC-A2 liposome hydrolysis, fluorescence | inhibition, % at 12.2 µM | hit rate 0.56% among 370,000 | AID 743126, 2013;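 active means inhibition above mean plus 3 SD of compounds lying within the high and low control bounds, cut at about 19% in these data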;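 further: 0% = median of test compound wells and 100% = no enzyme DMSO wells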
PLC-gamma1 inh = PLC-gamma1 enzyme inhibitors, primary screen, biochemical, fluorescence, purified enzyme. 1-phosphatidylinositol 4,5-bisphosphate phosphodiesterase gamma-1 (Homo sapiens), P19174. fluorogenic substrate. inhibition, % at 12.2 µM. hit rate 0.84% among 370,000. AID 720700, 2013; in the data active means inhibition above about 9.5%
proCasp3 act = activators of human procaspase-3 D3A mutant, primary screen, biochemical, absorbance, PC-3 D3A mutant, single concentration; hit rate 0.11% among 330,000; Caspase-3 (Homo sapiens), P42574; recombinant procaspase-3 D3A, Ac-DEVD-pNA absorbance 405 nm; activation, % at 8.5 µM;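 active means activation above the mean of all tested compounds plus 3 SD, cut at about 21% in these data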;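 further: 0% = DMSO alone and 100% = DMSO wells spiked with extra 5 µM PC-3 D3A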
Target sequence (P42574 whole entry D9A/D28A/D175A): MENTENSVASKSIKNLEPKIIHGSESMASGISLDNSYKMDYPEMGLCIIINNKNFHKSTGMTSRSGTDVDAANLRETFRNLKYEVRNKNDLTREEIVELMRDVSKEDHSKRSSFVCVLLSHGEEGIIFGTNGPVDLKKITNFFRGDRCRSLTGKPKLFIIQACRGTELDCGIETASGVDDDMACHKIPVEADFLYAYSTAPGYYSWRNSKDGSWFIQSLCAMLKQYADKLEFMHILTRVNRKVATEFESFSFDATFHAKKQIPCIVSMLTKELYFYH
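material = Procaspase-3 D3A mutant | probe or stimulus = Ac-DEVD-pNA | compound = single dose, 8.5 µM nominal compound, 0.8% DMSO | timing = 1 h preincubation, 2 h reaction | measured by = 405 nm absorbance of p-nitroaniline, reads at 0 and 120 min | benchmarks = DMSO-only low control, 5 µM PC-3 D3A high control | repeats = singlicate, each compound tested once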
procasp7 counter = procaspase-7 activators, primary screen, counter-screen for procaspase-3 activator project, biochemical, absorbance, HTS, human; Caspase-7 (Homo sapiens), P55210; hit rate 0.093% among 330,000; activation, % at 8.5 µM; recombinant procaspase-7, Ac-DEVD-pNA absorbance 405 nm; D23A/D198A/D206A triple mutant, cannot self-cleave; scale: DMSO 0, 5 µM enzyme 100;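 active means percent activation above the screen-wide mean plus 3 SD, cut at about 25% in these data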
Target sequence (P55210 whole entry D23A/D198A/D206A): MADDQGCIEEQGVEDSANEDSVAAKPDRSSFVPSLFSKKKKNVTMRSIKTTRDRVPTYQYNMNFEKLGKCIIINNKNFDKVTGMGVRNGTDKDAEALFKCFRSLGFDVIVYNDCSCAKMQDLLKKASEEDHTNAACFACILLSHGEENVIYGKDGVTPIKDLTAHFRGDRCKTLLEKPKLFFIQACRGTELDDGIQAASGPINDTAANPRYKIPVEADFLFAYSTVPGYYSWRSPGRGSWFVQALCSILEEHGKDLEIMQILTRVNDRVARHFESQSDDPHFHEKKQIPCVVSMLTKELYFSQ
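Assay system – Uncleavable procaspase-7 mutant enzyme · Quantity – 2 µM procaspase-7 mutant as dispensed · Times – 1 h preincubation, 2 h reaction · Dosing – single nominal 8.5 µM compound dose, 0.8% DMSO final · Buffer or medium – Zinc-free 50 mM HEPES buffer, pH 7.4, with NaCl and Triton X-100 · Detection – Epi-absorbance of released pNA at 405 nm, two timepoints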
PLCb3 inh = human PLC-beta3 inhibitors, primary screen, biochemical, fluorescence; AID 720704, 2013; hit rate 0.18% among 370,000; inhibition, % at 12.2 µM; Purified PLC-beta3, fluorogenic substrate; in the data active means inhibition above about 11%;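 further: 0% = median of compound wells on plate and 100% = full blocker control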
sPLA2 confirm = human group III sPLA2 inhibitors, confirmation, biochemical, QFRET, triplicate; shares compounds with sPLA2-III inh; recombinant hGIII-sPLA2, BODIPY PC-A2 QFRET fluorescence; inhibition, % at 12.2 µM; hit rate 34% among 2,000; AID 743280, 2014;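 active means mean inhibition across triplicates above the hit cutoff set in the earlier primary screen, cut at about 19% in these data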;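 further: 0% = enzyme with DMSO and 100% = DMSO wells lacking enzyme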
BODIPY interf = 535nm fluorescence optical interference, confirmation, artefact control for HGIII-sPLA2 inhibitor project, biochemical, QFRET; shares compounds with sPLA2-III inh; BODIPY FL product fluorescence interference; inhibition, % at 12.2 µM; hit rate 8.5% among 2,000;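 active means average inhibition above the solvent-only control mean plus 3 SD, cut at about 6% in these data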;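 further: 0% = DMSO with substrate plus product and 100% = DMSO with substrate alone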
535nm interf DR = 535nm fluorescence optical interference, dose response, artefact control for HGIII-sPLA2 inhibitor project, biochemical, QFRET; BODIPY FL product fluorescence interference, cell-free; IC50, µM; shares compounds with sPLA2-III inh; 240 tested, under 10 active;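 active means IC50 at or below 10 µM; inactive means IC50 above 10 µM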
* hit, by the source's call.

CCOc1ccc2[nH]c3c(NCCN(CC)CC)ncnc3c2c1 was read as sPLA2-III inh 20.2*, PLC-gamma1 inh -262.9, proCasp3 act 1.1, procasp7 counter 11.1, PLCb3 inh -343.2, sPLA2 confirm 1.7 and BODIPY interf -15.7.
COc1ccc(Cl)cc1-c1n[nH]c(=S)n1C was read as sPLA2-III inh 24.0*, PLC-gamma1 inh 5.9, proCasp3 act 2.6, procasp7 counter 5.3, PLCb3 inh -3.0, sPLA2 confirm 15.8 and BODIPY interf -1.8.
CCOC(=O)CNc1ncc([N+](=O)[O-])cc1C#N was read as sPLA2-III inh 21.6*, PLC-gamma1 inh 5.3, proCasp3 act 10.8, procasp7 counter 4.9, PLCb3 inh 1.1, sPLA2 confirm -2.9 and BODIPY interf -8.5.
`Cc1cc(C)nc(SCc2ccc(C(=O)N/N=C/c3cccc(O)c3O)cc2)n1` gave sPLA2-III inh 26.5*, PLC-gamma1 inh -6.5, proCasp3 act -2.2, procasp7 counter -6.8, PLCb3 inh -5.2, sPLA2 confirm 38.2*, BODIPY interf -29.0 and 535nm interf DR >122.
Screening COC(=O)c1ccc(COC(=O)CNC(=O)C2CCCCC2)cc1 returned sPLA2-III inh 3.8, PLC-gamma1 inh 3.8, proCasp3 act 6.0, procasp7 counter 6.5 and PLCb3 inh 7.5.
For CCOCCCn1c(SC(C(=O)Nc2cc(C)ccc2C)c2ccccc2)nnc1-c1ccc(Cl)cc1 (stereo unspecified) the results were sPLA2-III inh 19.6*, PLC-gamma1 inh 0.9, proCasp3 act 6.7, procasp7 counter -4.9, PLCb3 inh -2.6, sPLA2 confirm -8.0 and BODIPY interf -5.2.
CC(=O)Nc1ccc(NC(=O)C2CCC(N3C(=O)C4C5C=CC(C6CC56)C4C3=O)CC2)cc1 (stereo unspecified) was read as sPLA2-III inh 3.2, PLC-gamma1 inh 1.9, proCasp3 act -0.7, procasp7 counter 13.4 and PLCb3 inh -5.8.
O=[N+]([O-])c1ccccc1C=NNC(=S)NN=Cc1ccccc1[N+](=O)[O-] was read as sPLA2-III inh 23.7*, PLC-gamma1 inh 2.8, PLCb3 inh -0.8, sPLA2 confirm 48.6* and BODIPY interf 7.3*.
For O=C(NCCN1CCOCC1)c1cc(Sc2ccccc2Cl)nc2ccccc12 the results were sPLA2-III inh 19.2*, PLC-gamma1 inh -12.7, proCasp3 act -4.2, procasp7 counter 14.2, PLCb3 inh -14.3, sPLA2 confirm -1.9 and BODIPY interf -17.4.
Cc1ccc2c(c1)C(=O)N1c3cc(C)c(C)cc3NC(=O)C1C(=O)N2 (stereo unspecified) was read as sPLA2-III inh 6.9, PLC-gamma1 inh -6.7 and PLCb3 inh -4.8.
Screening CCC(=O)c1ccc(OCC(=O)OC(C)C(=O)Nc2c(C)n(C)n(-c3ccccc3)c2=O)cc1 (stereo unspecified) returned sPLA2-III inh 1.2, PLC-gamma1 inh 2.4 and PLCb3 inh -0.8.
`O=C(Nc1ccccc1Oc1ccccc1)c1cc([N+](=O)[O-])ccc1Cl` gave sPLA2-III inh 23.1*, PLC-gamma1 inh 2.2, proCasp3 act -7.6, procasp7 counter 8.4, PLCb3 inh -4.5, sPLA2 confirm 13.6 and BODIPY interf -5.0.
For CC(C)C[C@H]1CN(CCCC[C@H]2CNC(=O)C(=O)N2CCc2ccc(O)cc2)C(=O)C(=O)N1CCc1ccccc1 the results were sPLA2-III inh -7.6, PLC-gamma1 inh 0.9 and PLCb3 inh -1.5.
For CC(C)(C)c1cc(C(=O)N/N=C/c2ccc(F)cc2)n(-c2ccccc2)n1 the results were sPLA2-III inh 10.1, PLC-gamma1 inh 5.4, proCasp3 act 0.4, procasp7 counter 2.6 and PLCb3 inh -0.5.
Screening Oc1[nH]c2ccccc2c1N=Nc1ccccn1 returned sPLA2-III inh 4.8, PLC-gamma1 inh 1.6 and PLCb3 inh 3.6.
`CCNC(=S)NNC(=O)c1nn(C)c(C)c1Cl` gave sPLA2-III inh 5.8, PLC-gamma1 inh 0.1, proCasp3 act -0.3, procasp7 counter -1.1 and PLCb3 inh -5.3.
For CC1=NN(c2ccccc2)C(=O)/C1=C/C=C/c1ccc(N(C)C)cc1 the results were sPLA2-III inh 22.9*, PLC-gamma1 inh 4.4, PLCb3 inh -0.3, sPLA2 confirm 43.6* and BODIPY interf 9.7*.
CCOC(=O)c1sc2ncc([N+](=O)[O-])cc2c1N was read as sPLA2-III inh 4.5, PLC-gamma1 inh -0.1, proCasp3 act 0.4, procasp7 counter 0.9 and PLCb3 inh -8.6.
For C[N+](C)(C)CCCCCC(=O)/C=N/O the results were sPLA2-III inh 22.2*, PLC-gamma1 inh 1.5, proCasp3 act 3.9, procasp7 counter 8.7, PLCb3 inh 7.8, sPLA2 confirm 3.9 and BODIPY interf -5.0.
`O=C(Nc1ccc(Nc2ccccc2)cc1)c1cc([N+](=O)[O-])ccc1Cl` gave sPLA2-III inh -1.7, PLC-gamma1 inh -1.7, proCasp3 act 2.2, procasp7 counter -7.0 and PLCb3 inh -1.2.
O=C(Nc1cccc(S(=O)(=O)N2CCOCC2)c1)c1ccc(=O)[nH]c1 was read as sPLA2-III inh -8.2, PLC-gamma1 inh 3.1, proCasp3 act 4.0, procasp7 counter -1.1 and PLCb3 inh 2.4.
Screening Cc1ccc(NC(=O)C2CCCO2)cc1[N+](=O)[O-] (stereo unspecified) returned sPLA2-III inh 20.5*, PLC-gamma1 inh 3.6, proCasp3 act 3.6, procasp7 counter -3.6, PLCb3 inh -10.7, sPLA2 confirm 0.8 and BODIPY interf -1.7.
For Cc1nc2sc(C(=O)Nc3ccccc3)c(N)c2c(C)c1[N+](=O)[O-] the results were sPLA2-III inh 6.3, PLC-gamma1 inh -1.9, proCasp3 act 2.9, procasp7 counter -0.4 and PLCb3 inh -2.5.
For Cc1cc(C)c(S(=O)(=O)N2CCN(C3CC(=O)N(c4ccccc4Cl)C3=O)CC2)c(C)c1 (stereo unspecified) the results were sPLA2-III inh -37.2, PLC-gamma1 inh -4.0, proCasp3 act 10.4, procasp7 counter 1.6 and PLCb3 inh -6.4.
